{"source": "ChEMBL document CHEMBL4393719", "about": "“Tetrahydro-3-benzazepines with fluorinated side chains as NMDA and σ1 receptor antagonists: Synthesis, receptor affinity, selectivity and antiallodynic activity” (Eur J Med Chem, 2019)", "key": {"[1]": {"target": "Alpha-1A adrenergic receptor (Homo sapiens) (UniProt P35348)", "sequence (P35348 whole entry)": "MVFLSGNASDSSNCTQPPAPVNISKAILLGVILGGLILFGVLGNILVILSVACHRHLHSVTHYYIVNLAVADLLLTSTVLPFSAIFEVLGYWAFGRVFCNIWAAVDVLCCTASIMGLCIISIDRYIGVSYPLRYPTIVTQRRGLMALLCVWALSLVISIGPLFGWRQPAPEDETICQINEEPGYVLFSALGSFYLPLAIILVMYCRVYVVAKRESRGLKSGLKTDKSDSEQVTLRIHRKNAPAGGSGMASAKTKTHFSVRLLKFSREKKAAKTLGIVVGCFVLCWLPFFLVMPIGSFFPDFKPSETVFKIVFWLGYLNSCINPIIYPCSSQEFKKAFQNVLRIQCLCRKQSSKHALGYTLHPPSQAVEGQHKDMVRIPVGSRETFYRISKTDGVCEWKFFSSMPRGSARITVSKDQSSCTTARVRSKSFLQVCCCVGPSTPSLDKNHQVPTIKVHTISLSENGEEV", "experiment": "Displacement of [3H]prazosin from human adrenergic alpha1A receptor at 1 uM after 90 mins by scintillation counting method relative to control", "summary_of_the_method": "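α1A adrenoceptor-enriched human membranes (10 µg), 0.2 nM [3H]prazosin in 50 mM HEPES, 5 mM MgCl2, 1 mM CaCl2, 0.2% BSA, pH 7.4; 90 min at 25 °C; 1 µM prazosin for nonspecific binding. Compound tested at 1 µM; bound ligand collected by filtration.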"}, "[2]": {"target": "Sodium-dependent serotonin transporter (Homo sapiens) (UniProt P31645)", "sequence (P31645 whole entry, looked up)": "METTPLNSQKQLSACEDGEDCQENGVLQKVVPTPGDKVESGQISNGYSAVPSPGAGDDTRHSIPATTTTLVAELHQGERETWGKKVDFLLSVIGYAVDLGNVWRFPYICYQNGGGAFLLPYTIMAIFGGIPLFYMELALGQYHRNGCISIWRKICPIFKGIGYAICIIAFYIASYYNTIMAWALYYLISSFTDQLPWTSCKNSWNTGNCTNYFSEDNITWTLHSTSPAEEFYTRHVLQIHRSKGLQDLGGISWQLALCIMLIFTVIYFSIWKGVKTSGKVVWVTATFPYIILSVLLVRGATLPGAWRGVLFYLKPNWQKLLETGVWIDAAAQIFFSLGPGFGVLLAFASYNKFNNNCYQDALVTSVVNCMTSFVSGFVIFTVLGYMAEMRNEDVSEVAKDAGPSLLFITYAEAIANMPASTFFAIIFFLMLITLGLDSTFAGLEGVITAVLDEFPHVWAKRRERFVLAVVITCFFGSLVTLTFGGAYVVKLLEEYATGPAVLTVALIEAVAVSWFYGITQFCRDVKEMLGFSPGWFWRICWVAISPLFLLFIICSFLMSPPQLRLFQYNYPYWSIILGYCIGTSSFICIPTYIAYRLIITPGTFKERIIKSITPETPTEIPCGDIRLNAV", "experiment": "Displacement of [3H]imipramine from human serotonin transporter at 1 uM after 30 mins by scintillation counting method relative to control", "summary_of_the_method": "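Human SERT-enriched membranes (3.5 μg) incubated 30 min at 27 °C with 3 nM [3H]imipramine in Tris-HCl/120 mM NaCl/5 mM KCl pH 7.4, 0.1% DMSO; 200 μM imipramine for nonspecific binding. Compound at 1 μM; displacement after filtration.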"}, "[3]": {"system": "HepG2", "experiment": "Cytotoxicity against human HepG2 assessed as reduction in cell viability at 1 to 100 uM after 20 hrs by MTT assay", "type": "cell-based", "conditions": "hepg2, 20 h", "summary_of_the_method": "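HepG2 cells, 3 x 10^4/well, grown 24 h in MEM/10% FBS, then exposed 20 h in serum-free medium to compound at 1, 10, 100 µM (from DMSO solutions). MTT 0.5 mg/mL for 4 h, formazan dissolved in DMSO, OD 550 nm. IC50 taken as lowest concentration giving ≥50% cytotoxicity versus untreated cells; duplicates in two assays (n = 4).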"}, "[4]": {"experiment": "Drug metabolism in human liver microsomes at 1 uM incubated for 1 hr in presence of NADPH by UPLC-MS analysis", "type": "ADME, Microsome", "conditions": "read-out: Drug metabolism", "summary_of_the_method": "(§1)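 Liver microsomes, compound 1 µM, 37 °C for 1 h in 50 mM Na/K phosphate pH 7.4, 3 mM MgCl2, NADPH-regenerating system, CYP 0.3 nmol/mL. Aliquots at 0, 10, 20, 40, 60 min quenched with cold acetonitrile, supernatants by UPLC-MS/MS; % parent remaining at end reported. Terfenadine as positive control.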"}, "[5]": {"experiment": "Drug metabolism in rat liver microsomes at 1 uM incubated for 1 hr in presence of NADPH by UPLC-MS analysis", "type": "ADME, Microsome", "conditions": "read-out: Drug metabolism", "summary_of_the_method": "as §1"}, "[6]": {"experiment": "Selectivity ratio of Ki for GluN2B/GluN1a (unknown origin) expressed in mouse L(tk-) cell membranes to Ki for sigma1 receptor in guinea pig brain cortex membranes", "type": "cell-based"}, "[7]": {"experiment": "Stability of compound in phosphate buffer at pH 7.4 after 24 hrs by HPLC analysis", "type": "physicochemical", "conditions": "pH 7.4, 24 h", "summary_of_the_method": "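Compound (25 μL of 10 mM DMSO stock) added to 1 mL aqueous buffered solution, pH 2 or pH 7.4, stirred 24 h at room temperature, analyzed by HPLC-MS; deemed stable if peak area remained 95–105%.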"}, "[8]": {"experiment": "Displacement of [3H] ifenprodil from GluN2B/GluN1a (unknown origin) expressed in mouse L(tk-) cell membranes incubated for 120 mins by scintillation counting method", "set-up": "species or system Homo sapiens", "summary_of_the_method": "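Membranes from mouse L(tk-) cells co-transfected with dexamethasone-inducible GluN1a/GluN2B (1:5), induced 24 h with 4 μM dexamethasone plus 4 μM ketamine.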"}, "[9]": {"system": "Mus musculus", "experiment": "Antiallodynic activity in CD-1 mouse model of capsaicin-induced mechanical allodynia assessed as increase in paw withdrawal threshold at 32 mg/kg, sc administered 30 mins before capsaicin addition and measured after 15 mins in presence of sigma1 receptor agonist PRE-084 by von-Frey test", "type": "functional, organism-based", "summary_of_the_method": "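Female CD-1 mice pretreated sc with σ1 agonist PRE-084 (32 mg/kg) 5 min before sc test compound; 30 min later capsaicin 1 µg intraplantar. After 15 min, 0.5 g electronic von Frey stimulus on secondary hyperalgesia area; withdrawal latency averaged over three trials, 50 s cutoff. Effect as % antiallodynia versus HPMC-treated; 6-8 animals, one-way ANOVA plus Bonferroni.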"}, "[10]": {"target": "Voltage-gated inwardly rectifying potassium channel KCNH2 (Homo sapiens, UniProt Q12809)", "sequence (Q12809 whole entry)": "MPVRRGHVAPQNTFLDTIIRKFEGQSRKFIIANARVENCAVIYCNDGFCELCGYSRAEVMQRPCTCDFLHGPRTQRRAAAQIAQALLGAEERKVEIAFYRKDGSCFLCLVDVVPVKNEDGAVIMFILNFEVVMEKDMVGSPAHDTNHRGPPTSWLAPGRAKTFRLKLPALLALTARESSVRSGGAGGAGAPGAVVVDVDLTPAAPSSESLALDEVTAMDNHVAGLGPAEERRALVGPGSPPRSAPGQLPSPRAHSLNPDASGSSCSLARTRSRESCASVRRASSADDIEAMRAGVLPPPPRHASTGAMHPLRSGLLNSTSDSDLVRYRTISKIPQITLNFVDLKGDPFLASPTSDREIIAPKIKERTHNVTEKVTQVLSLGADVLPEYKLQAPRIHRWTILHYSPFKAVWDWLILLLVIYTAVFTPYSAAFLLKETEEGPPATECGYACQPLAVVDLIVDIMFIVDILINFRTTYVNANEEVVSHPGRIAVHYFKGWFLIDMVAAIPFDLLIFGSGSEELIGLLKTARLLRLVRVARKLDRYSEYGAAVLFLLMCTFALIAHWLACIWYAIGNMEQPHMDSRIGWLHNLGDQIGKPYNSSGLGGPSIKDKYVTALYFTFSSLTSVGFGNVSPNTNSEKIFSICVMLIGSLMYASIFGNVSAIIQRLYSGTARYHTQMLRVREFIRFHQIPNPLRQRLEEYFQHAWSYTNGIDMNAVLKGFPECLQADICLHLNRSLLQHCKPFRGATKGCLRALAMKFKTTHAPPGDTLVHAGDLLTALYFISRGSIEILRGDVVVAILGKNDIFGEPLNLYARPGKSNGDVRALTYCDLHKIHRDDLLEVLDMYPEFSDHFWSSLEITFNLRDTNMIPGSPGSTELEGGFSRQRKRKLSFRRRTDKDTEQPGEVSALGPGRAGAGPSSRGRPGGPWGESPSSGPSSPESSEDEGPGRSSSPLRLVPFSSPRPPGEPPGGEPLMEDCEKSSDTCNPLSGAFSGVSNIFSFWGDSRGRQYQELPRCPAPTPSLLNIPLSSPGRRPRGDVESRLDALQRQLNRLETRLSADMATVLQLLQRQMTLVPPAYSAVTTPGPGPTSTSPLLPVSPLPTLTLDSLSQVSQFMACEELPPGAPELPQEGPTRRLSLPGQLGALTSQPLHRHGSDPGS", "experiment": "Inhibition of human ERG expressed in CHO cells at -80 mV holding potential by automated patch clamp electrophysiology assay", "type": "cell-based"}, "[11]": {"target": "Kappa-type opioid receptor (Homo sapiens, UniProt P41145)", "sequence (P41145 whole entry)": "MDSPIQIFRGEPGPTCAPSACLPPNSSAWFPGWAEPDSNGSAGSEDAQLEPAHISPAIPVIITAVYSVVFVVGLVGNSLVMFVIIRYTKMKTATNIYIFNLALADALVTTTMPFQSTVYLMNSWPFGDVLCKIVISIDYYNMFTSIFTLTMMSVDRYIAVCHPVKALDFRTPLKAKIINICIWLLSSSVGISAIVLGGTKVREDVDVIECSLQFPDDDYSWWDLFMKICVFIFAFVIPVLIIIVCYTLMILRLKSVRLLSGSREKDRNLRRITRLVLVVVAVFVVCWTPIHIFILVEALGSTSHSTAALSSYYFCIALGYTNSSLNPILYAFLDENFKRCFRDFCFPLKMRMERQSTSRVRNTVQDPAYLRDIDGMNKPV", "experiment": "Inhibition of KOR (unknown origin)"}}, "note": "pIC50, pKi: −log10 of the molar value. Active and inactive are the calls of the source.", "data": [{"smiles": "COc1ccc2c(c1)CCN(CCC(F)Cc1ccccc1)CC2", "note": "(stereo unspecified)", "values": [{"measurement": "inhibition", "setting": "[1]", "result": "< 50", "unit": "%"}, {"measurement": "inhibition", "setting": "[2]", "result": "< 50", "unit": "%"}, {"measurement": "Activity", "setting": "[3]", "result": "Toxic"}, {"measurement": "metabolised at 1 h, 1 µM", "setting": "[4]", "result": 100, "unit": "%"}, {"measurement": "metabolised at 1 h, 1 µM", "setting": "[5]", "result": 100, "unit": "%"}, {"measurement": "Ratio Ki", "setting": "[6]", "result": "< 18"}, {"measurement": "Stability", "setting": "[7]", "result": "Stable"}, {"measurement": "pKi", "setting": "[8]", "result": 6.92}, {"measurement": "Activity", "setting": "[9]", "result": "Active"}, {"measurement": "pIC50", "setting": "[10]", "result": 6.26}, {"measurement": "pKi", "setting": "[11]", "result": "< 6.00"}]}]}
